CAL PDZ FP-1: inhibitors of human CAL PDZ peptide binding. hit rate 0.02% among 330,000. purified CAL PDZ, TMR-peptide fluorescence polarization, 1 h. inhibition, % at 20 µM. Q9HD26;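 active means highest replicate inhibition of at least 40%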;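 further: plate controls were DMSO neutral control wells for no effect and unlabeled competitor peptide control wells for full effect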
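System: tagged CAL PDZ domain. Schedule: 1 h room-temperature incubation prior to read. Signal: fluorescence polarization (mP). Measure: percent inhibition from loss of millipolarization.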
dFosB activator: activators of mouse delta FosB homodimer; purified delta FosB, TAMRA-CDK5 oligo fluorescence polarization; percent of positive-control signal above neutral wells; P13346; AID 493131; activation, % at 25 µM; hit rate 0.99% among 340,000;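 active means mean activation above about 17%, with every replicate also reaching it, limit read from the data, passing the limit was not always enough; inconclusive means only one of the two conditions met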
S100A4 MyoIIA: blocks human S100A4 binding to myosin IIA peptide | S100A4/TAMRA-MyoIIA peptide fluorescence polarization | hit rate 0.14% among 360,000 | inhibition, % at 10.7 µM;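 active means mean inhibition of at least 70% across replicates, with every replicate also reaching that level; inconclusive means mean inhibition reaches 70% but some replicates fall short; inactive means mean inhibition below 70%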
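Material: S100A4 monomer (human). Medium: Calcium-containing HEPES buffer, pH 7.2. Probe or stimulus: labelled myosin peptide probe, 5 nM. Compound dosing: one concentration per compound. Timing: polarization read 5 min after assay mix addition, stable 5–60 min. Benchmarks: DMSO as neutral control, TFP as positive control.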
CAL PDZ FP-2: CAL PDZ (human) peptide binding inhibition. hit rate 0.92% among 300,000. purified CAL PDZ, TMR-peptide fluorescence polarization, 1 h. Q9HD26. AID 602252. inhibition, % at 24.9 µM;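 active means mean inhibition of at least 30% with at least half of replicates also reaching 30%; inconclusive means no clear call, values can overlap the other calls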;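 further: 0% = DMSO neutral control and 100% = excess unlabeled competitor peptide PRC23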
CDK5 inh: inhibitors of human CDK5/p35 kinase; hit rate 0.01% among 330,000; inhibition, % at 10 µM; Q00535+Q15078; Recombinant CDK5/p35, ADP-Glo luminescence, 60 min; AID 488839;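 active means highest replicate inhibition of at least 50% and at least 75% of replicates reaching 50%; inconclusive means only one of the two criteria met; inactive means both criteria failed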;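 further: plate controls were DMSO neutral control for no effect and GW8510 at 10 µM for full effect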
Target sequence (Q00535 whole entry, looked up): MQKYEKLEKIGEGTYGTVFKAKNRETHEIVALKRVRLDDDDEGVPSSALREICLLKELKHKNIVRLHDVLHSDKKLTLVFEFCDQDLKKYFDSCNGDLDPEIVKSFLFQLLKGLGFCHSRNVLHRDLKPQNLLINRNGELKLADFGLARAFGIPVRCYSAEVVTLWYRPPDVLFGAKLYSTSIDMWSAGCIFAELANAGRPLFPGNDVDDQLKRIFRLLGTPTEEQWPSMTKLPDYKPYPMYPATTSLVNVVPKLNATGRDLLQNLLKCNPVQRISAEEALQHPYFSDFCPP
Target sequence (Q15078 whole entry, looked up): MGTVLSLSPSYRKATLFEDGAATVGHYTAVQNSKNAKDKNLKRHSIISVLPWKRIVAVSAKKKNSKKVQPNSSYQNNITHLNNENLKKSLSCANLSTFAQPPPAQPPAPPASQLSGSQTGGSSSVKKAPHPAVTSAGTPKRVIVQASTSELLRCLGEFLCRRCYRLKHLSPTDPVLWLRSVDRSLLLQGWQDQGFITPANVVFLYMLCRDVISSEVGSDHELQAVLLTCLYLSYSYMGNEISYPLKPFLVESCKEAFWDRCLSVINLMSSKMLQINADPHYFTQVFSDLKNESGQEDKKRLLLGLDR
C2C12 statin: suppression of simvastatin myotoxicity. rescue of ATP level, % at 7.49 µM. C2C12 myotubes + simvastatin, ATP luminescence, 48 h; scaled: DMSO 0, geranylgeraniol control 100. AID 602340. hit rate 0.78% among 330,000;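 active means mean ATP rescue above about 67%, or every replicate alone reaching that limit, limit read from the data, passing the limit was not always enough; inconclusive means no clear call, values can overlap the other calls; inactive means mean under the limit and some replicate under it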;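 further: myotubes were challenged with 10 µM simvastatin during compound exposure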
* = called active by the depositor; u = inconclusive; x = not tested or not shown; + = active, no number. Shown are actives, neighbours in structure and some others; about 2% of the full set was active somewhere.

SMILES	CAL PDZ FP-1	dFosB activator	S100A4 MyoIIA	CAL PDZ FP-2	CDK5 inh	C2C12 statin
COc1cccc2cc(C(=O)c3ccccc3)oc12	0	2	-5	x	3	x
Oc1cccc(Nc2nc(NCC3CCCO3)c3ccccc3n2)c1 (stereo unspecified)	-7	59*	x	-4	7	-29
COc1ccc(-c2nnc(SCC(=O)Nc3nncs3)o2)cc1	-2	3	-3	13	0	5
O=C(NCc1ccco1)C(c1ccc(F)cc1)N(Cc1cccnc1)C(=O)Cn1nnc2ccccc21 (stereo unspecified)	-2	-6	x	-7	-1	102*
Cc1cccc(Nc2cc(=O)[nH]c(=O)[nH]2)c1C	-1	-5	x	-1	x	x
O=C(C[C@H]1CC[C@H]2[C@@H](COC[C@H](O)CN2C(=O)Nc2ccc(F)cc2)O1)NCCc1ccccc1	x	x	-5	x	x	15
CC(C)n1cnc2c(Nc3ccc(F)c(Cl)c3)nc(NCCO)nc21	0	2	-1	2	61*	-4
COc1cnn(-c2cccc(Cl)c2)c(=O)c1Cl	-1	-5	-2	-4	0	x
Cc1cc(NC(=O)CCC(=O)N(CC(C)C)C(C(=O)NC(C)(C)C)c2ccccc2Cl)no1 (stereo unspecified)	-3	-4	5	-4	-2	6
CN(C(=O)c1cccc(C(F)(F)F)c1)C1CCCc2ccccc21 (stereo unspecified)	-1	-3	1	52*	0	-18
COc1ccc(C)cc1NC(=O)Nc1ccc(Br)cn1	0	-1	x	46*	-4	4
COc1ccccc1-c1noc(-c2ccco2)n1	0	-4	x	-3	-2	18
C[C@@H]1CN([C@H](C)CO)C(=O)c2cc(NS(=O)(=O)c3ccc(Cl)cc3)ccc2O[C@@H]1CN(C)Cc1ccc(C(=O)Nc2ccccc2N)cc1	x	x	6	x	x	97*
CCn1nc(C)c(NC(=O)/C=C/c2ccc(OC)c(COc3ccc(Cl)cc3Br)c2)c1C	-2	207*	x	-1	0	x
O=C(NCc1ccccc1)[C@@H]1[C@@H](CO)[C@@H]2Cn3c(cccc3=O)[C@H]1N2	x	x	11	x	x	6
Cc1ccc(NC(=S)NNC(=O)c2ccccc2O)c(C)c1	-2	-1	5	1	-2	x
C=CCn1c(CC#N)nnc1N1CCOCC1	-1	-7	x	0	4	11
CCOC(=O)c1cc(NC(=O)Nc2ccccc2Cl)c(C)nc1C	-2	-22	-7	4	0	x
CN1CCc2c(sc(NC(=O)C3COc4ccccc4O3)c2C(N)=O)C1 (stereo unspecified)	-3	-3	106*	-5	0	-3
COCCN(C(=O)CSc1nnc(-c2ccccc2F)n1C)c1c(N)n(Cc2ccccc2)c(=O)[nH]c1=O	-1	1	-6	45*	-1	8
CCC1CCCCN1S(=O)(=O)c1ccc(C(=O)N(CCCN(C)C)c2nc3cc4c(cc3s2)OCO4)cc1 (stereo unspecified)	-2	24*	2	0	0	-11
CN1C[C@@H](O)COC[C@H]2O[C@H](CC(=O)NC3CCC3)CC[C@@H]21	x	x	-11	x	x	-12
Cc1c(C(=O)C(=O)NCc2ccco2)c2ccccc2n1C	2	-2	7	56*	-2	x
Cn1c(N)c(S(=O)(=O)N2CCCC2)c(=O)n(C)c1=O	-1	6	-1	47*	1	-4
CCCn1nnnc1NCc1c(Cl)cccc1Cl	0	-1	5	-2	0	x
SMILES	CAL PDZ FP-1	dFosB activator	S100A4 MyoIIA	CAL PDZ FP-2	CDK5 inh	C2C12 statin
Cc1ccc(-c2nc3ncccc3o2)cc1NC(=O)c1ccc([N+](=O)[O-])o1	-1	3	x	1	-1	233*
O=C(NCc1cccnc1)C1CC(=O)N(CCc2ccccc2)C1 (stereo unspecified)	-1	-8	-1	x	1	133*
CC(C)c1csc(CN2CCC(N3CCC(C(=O)NCC4CCCO4)CC3)CC2)n1 (stereo unspecified)	0	0	-3	39*	-1	3
CCCNC(=O)C[C@@H]1C[C@H]2c3cc(NS(C)(=O)=O)ccc3O[C@H]2[C@H](CO)O1	x	x	17	x	x	-6
Cc1nnc(SC(C(=O)Nc2ccc(Cl)c([N+](=O)[O-])c2)c2ccccc2)[nH]c1=O (stereo unspecified)	20	-16	-6	62*	-2	x
Cc1ccc(C=C2C(=O)c3ccccc3C2=O)o1	-2	-2	x	-4	5	5
O=C(Cc1nnc(NC(=O)c2ccccc2)s1)N/N=C/c1cccc(O)c1	-2	1	3	-8	-1	11
Cc1ccc(NC(=O)CNc2ccccc2N2CCCC2=O)cc1S(=O)(=O)N1CCOCC1	-3	-14	-6	-2	-1	-7
C[C@H](CO)N1C[C@H](C)[C@@H](CN(C)Cc2ccc(Cl)c(Cl)c2)Oc2ccc(NS(=O)(=O)c3ccc(F)cc3)cc2CC1=O	x	x	x	x	x	112*
COc1ccc(C(=O)NCC(=O)OCC(=O)c2ccc(Cl)cc2)cc1OC	0	-2	0	34*	-1	16
COc1ccc(S(=O)(=O)N(C)C[C@H]2Oc3cc(C#CC4CCCCC4)ccc3S(=O)(=O)N([C@@H](C)CO)C[C@@H]2C)cc1	x	x	15	x	x	-8
COc1ccc(-n2nc(C(=O)NCC(=O)N3CCN(c4cccc(Cl)c4)CC3)c3ccccc3c2=O)c(OC)c1	-1	-6	1	x	3	3
CNC(=O)C[C@@H]1CC[C@H]2[C@@H](COc3ccc(NC(=O)Nc4cc(C)cc(C)c4)cc3C(=O)N2C)O1	x	x	0	x	x	-8
COc1ccc(CN(CCC#N)C(=S)NC(=O)c2ccccc2)cc1	0	-4	x	-1	1	114*
COc1ccc(S(=O)(=O)N2CC(C(=O)O)Oc3ccc(CC(=O)O)cc32)cc1 (stereo unspecified)	1	-2	x	38*	x	x
COCCNC(=O)C[C@@H]1CC[C@H]2[C@@H](COC[C@@H](O)CN2Cc2cccc(-c3ccncc3)c2)O1	x	x	-4	x	x	-3
CCCn1nc(NS(=O)(=O)c2ccccc2)c2cc3ccccc3nc21	-1	1	x	58*	0	1
Cc1cc2cc(C)c(NCCNC(=O)c3ccccc3)nc2cc1C	-3	-18	-4	-3	0	x
COc1ccc(C(C)NC(=O)c2ccncc2)cc1OC (stereo unspecified)	0	0	-7	76*	-4	x
NC(=S)N=Nc1c(O)[nH]c2c(Cl)cc(Cl)cc12	0	-1	1	-1	6	13
CCC(C)C(NC(=O)c1ccccc1NC(=O)c1ccco1)C(=O)NNC(=O)c1ccc(OC)cc1 (stereo unspecified)	1	14	-1	4	0	4
CCCOc1ccc(CC(CC(=O)O)(C(=O)O)C(=O)O)cc1	0	0	x	-2	0	-1
Cc1ccc(NC(=O)NCC2CCN(Cc3cccc(Cl)c3)CC2)cc1Cl	-5	20*	0	-10	0	-305
CC(C)CN(C(=O)C1CCCC1)C1CCS(=O)(=O)C1 (stereo unspecified)	-2	-2	-1	-2	1	x

Screening data as filed in PubChem BioAssay.
